# An excerpt weighted towards active compounds, which were near 5.6% of everything screened.
# GRIN3A LBD mod – binders of NR3A ligand-binding domain, primary screen, biophysical, differential scanning fluorimetry, uHTS | NR3A LBD differential scanning fluorimetry, Tm shift; 0% = protein alone, 100% = glycine-bound protein | Tm shift relative to glycine control, % at 25 µM | Glutamate receptor ionotropic, NMDA 3A (GRIN3A) ligand-binding domain | 340,000 compounds, 2.5% hits | AID 1259313, 2017;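 active means melting temperature shift of at least 10% of the positive control shift, at one fixed dose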
# UPR CHOP act – activators of apoptotic CHOP UPR arm, primary screen, cell-based, CHO-CHOP luciferase reporter, luminescence, uHTS; AID 449763, 2010; activation, % at 10 µM; UPR activation; percent of tunicamycin response over DMSO baseline; 330,000 compounds, 0.34% hits;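 active means at 10 µM dose, activation of 40% or more, normalized to positive control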;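 further: 100% = tunicamycin at 10 µg/mL and 0% = DMSO alone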
#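 Test system: CHO-CHOP cells, stable luciferase reporter of PERK-eIF2a-CHOP signalling | Quantity: 500 CHO-CHOP cells per well | Buffer or medium: F12 plus 10% serum | Compound dosing: 10 µM single point, 0.5% DMSO | Schedule: 6 h compound treatment, 37 °C | Signal: Luciferase luminescence | Control set: Tunicamycin high control, DMSO low control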
# CHOP inh – inhibitors of CHOP promoter induction, primary screen, cell-based, unfolded protein response, luciferase reporter. 220,000 compounds, 3.8% hits. CHO-K1 CHOP-promoter luciferase, tunicamycin-induced, 15-18 h. inhibition, % at 10 µM;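 active means compounds that reduced the stress-induced luciferase reporter signal by more than about 70% of percent inhibition, limit read from the data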;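 further: 0% = tunicamycin plus vehicle and 100% = wells without tunicamycin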
# XBP1 UPR activ – activators of adaptive XBP1 UPR arm, primary screen, cell-based, CHO-XBP1 luciferase reporter, luminescence, uHTS; IRE1-XBP1 UPR activation; percent of tunicamycin response, DMSO as zero; activation, % at 20 µM; 330,000 compounds, 0.33% hits; AID 463104, 2010;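 active means versus positive control, 20 µM dose yields 30% or more activation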;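 further: 100% = tunicamycin at 10 µg/mL and 0% = DMSO only wells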
#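 incubation = overnight seeding at 37 °C, 6 h compound treatment at 37 °C | assay system = CHO-XBP1 cells stably carrying IRE1-XBP1-driven luciferase reporter | input = 1000 cells per well | detection = luciferase luminescence | dosing = single point, 20 µM final compound, 1% DMSO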
# aDG glyco up – activators of alpha-DG glycosylation, primary screen, uHTS, Pro5-aDG cells, AlphaScreen | alpha-DG glycosylation AlphaScreen (IIH6); 0% Pro5, 100% B10-LARGE cell signal | AID 624168, 2012 | activation, % at 10 µM | 360,000 compounds, 0.22% hits;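 active means activation of at least 8% versus controls, or a plate z-score of at least 8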;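 further: Pro5 are CHO cells carrying HIG-tagged alpha-DG that lacks glycosylation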
# MPTP block – mitochondrial permeability transition pore inhibitors, primary screen, biochemical, isolated mouse mitochondria, absorbance | inhibition, % at 10 µM | Ca2+ swelling absorbance, 30 min | 360,000 compounds, 1.4% hits;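 active means inhibition of 50% or more, scaled per plate between neutral and stimulator controls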;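 further: 0% = DMSO wells given calcium and 100% = 1 mM EGTA wells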
# * hit, by the source's call; . = no result shown; ! = repeats disagree.
SMILES,GRIN3A LBD mod,UPR CHOP act,CHOP inh,XBP1 UPR activ,aDG glyco up,MPTP block
CC(=O)Nc1ccc(N=NN2CCOCC2)cc1,-2,3,-5,-1,0,-2
CC(=O)NS(=O)(=O)c1ccc(NC(=O)C(Sc2ccccc2)c2ccccc2)cc1 (stereo not given),-17,0,18,1,0,1
O=C(COC(=O)COc1ccc(Cl)cc1Cl)NC1CCS(=O)(=O)C1 (stereo not given),1,1,.,-3,0,2
COc1cc(/C=N/NC(=O)c2nnn(-c3nonc3N)c2-c2cccs2)ccc1O,4,3,.,1,0,0
CCCCNC(=S)N(C)/N=C/c1c(F)cccc1F,8,2,34,-1,0,4
COC(C[C@@H]1O[C@H]1[C@H](O)[C@@H](C)OCc1ccccc1)OC,.,1,.,-2,.,.
CC(C)Sc1nc2c(c(=O)[nH]c(=O)n2C)n1Cc1ccc(Cl)cc1,-4,-3,47,2,0,2
Cc1cccc(NC(=S)NCC23C=CC(O2)C2C(=O)N(c4ccc(Cl)cc4)C(=O)C23)c1 (stereo not given),12*,0,20,-1,0,7
Cc1cc(C)nc(NC(=O)Nc2ccc3c(c2)OCO3)c1,-1,-1,71*,-1,0,2
O=[N+]([O-])c1cccc(-c2nc(NCc3ccccc3)c3ccccc3n2)c1,339*,1,41,0,0,25
COc1cccc(NC(=O)C2CCN(C(=O)[C@@H]3Cc4ccccc4CN3C(=O)OC(C)(C)C)CC2)c1,-1,1,.,1,0,1
Nc1ccc(C(=O)N/N=C/c2sc(N3CCOCC3)nc2-c2ccccc2)cc1,-1,2,-29,0,-1,0
CC(C)NS(=O)(=O)c1ccc(OCC(=O)N2CCc3ccccc3C2)cc1,0,1,74*,-5,1,0
Cc1ccc(C(=O)N/N=C\c2ccc(-c3ccc([N+](=O)[O-])cc3)o2)cn1,-2,0,14,3,0,2
COc1ccccc1-n1nnnc1SCC(=O)NCC1CCCO1 (stereo not given),1,0,.,-2,0,1
C/C(=N\NC(=O)CNc1cccc(C)c1)c1ccc(Br)s1,12*,9,39,1,0,2
O=C(NNS(=O)(=O)c1ccc(Br)cc1)c1sccc1-n1cccc1,14*,-1,5,-2,1,0
CCOC(=O)CN1CCC(c2cc(-c3ccc(Cl)cc3)n[nH]2)CC1,0,1,.,1,0,0
CCC(=O)Nc1cccc(-c2cn3cccc(C)c3n2)c1,15*,4,1,6,0,0
CC(C)=CCC[C@](C)(O[C@@H]1O[C@H](CO[C@@H]2O[C@H](CO)[C@@H](O)[C@H](O)[C@H]2O)[C@@H](O)[C@H](O)[C@H]1O)C1CC[C@]2(C)C1C(=O)CC1[C@@]3(C)CC[C@H](O[C@H]4O[C@@H](CO)[C@H](O)[C@@H](O)[C@@H]4O)C(C)(C)C3CC[C@]12C (stereo not given in full),-3,0,.,1,0,-2
COc1ccc(C(=O)C2CCCN(C(=O)/C=C/c3cnc[nH]3)C2)c(C)c1 (stereo not given),-1,-1,.,-1,0,0
O=C(CSc1nnc2c(n1)[nH]c1ccccc12)Nc1ccc(N2CCOCC2)cc1,1,2,34,2,0,12
Fc1cccc(F)c1/C=C/c1ccc2ccccc2n1,7,3,46,-5,0,0
CC(=O)N1c2c(cc(Br)cc2S(=O)(=O)NCc2ccccc2)CC1C (stereo not given),-2,-1,.,-1,0,-1
CCC(=O)NC(c1cccs1)c1ccc2cccnc2c1O (stereo not given),-3,23,86*,5,-1,1
SMILES,GRIN3A LBD mod,UPR CHOP act,CHOP inh,XBP1 UPR activ,aDG glyco up,MPTP block
NS(=O)(=O)c1ccc(N=Nc2c(-c3ccccc3)[nH]n(-c3nc(-c4ccccc4)cs3)c2=O)cc1,26*,15,35,1,-1,5
Cc1ccc(NC(CNS(=O)(=O)c2ccc(Cl)cc2)c2ccccc2)cc1 (stereo not given),11*,-2,104*,-5,0,7
CC(C)C(N)c1csc(NC(=O)Nc2cccc(C(F)(F)F)c2)n1 (stereo not given),.,.,.,.,2,5
CCc1ccc(-c2cn3nc(C)c(C)nc3n2)cc1,0,-10,92*,-9,0,0
CC(=O)Nc1ccc(S(=O)(=O)N2CCN(c3cc(C)ccc3C)CC2)cc1,-7,-1,75*,-1,0,1
CCn1c(SCC(=O)NCc2ccccc2)nnc1-c1ccccc1O,-1,-2,82*,-4,0,0
c1ccc2c(c1)CCN(c1nc3ccccc3n3cnnc13)C2,-5,0,70*,6,0,0
O=C(NCCc1ccccc1)C1COc2ccccc2O1 (stereo not given),3,2,.,0,0,0
O=C(Nc1ccc(Cl)cc1)Nc1ccon1,14*,1,.,-2,0,9
COc1cc2[nH]c(=S)nc(NCc3ccc(Cl)cc3)c2cc1OC,35*,2,.,1,0,-1
Cc1ccc(-c2cc(C(=O)Nc3ccc(S(=O)(=O)Nc4ncccn4)cc3)[nH]n2)c(O)c1C,10*,-1,8,0,0,5
O=C(O)c1ccsc1Cc1cccs1,.,.,.,.,0,1
COc1ccc(C2C=C(c3ccc(Br)cc3)Nc3nc(N4C(=O)CCC4=O)nn32)cc1 (stereo not given),13*,-1,2,2,0,1
Cc1csc(Nc2nc(N)c(C(=O)Nc3cc(Cl)ccc3F)o2)n1,22*,2,.,-2,0,1
COC(=O)C1(C)NC(c2cccc(C)c2)C2C(=O)N(c3ccccc3)C(=O)C21 (stereo not given),.,.,.,.,0,1
O=C(O)c1ccc(N2C(=O)C3ON(c4ccccc4)C(c4ccccc4F)C3C2=O)cc1 (stereo not given),-1,0,11,-1,0,0
CC(=O)Nc1nc(C2CC2)cc(-c2ccccc2)c1C#N,0,1,-10,-2,1,-1
CCOC(=O)[C@]12CCC=C1N(Cc1ccco1)C(=O)[C@H](CC(=O)N1CCOCC1)C2,.,.,.,.,0,0
Cc1ccc(CC2SC(N)=NC2=O)cc1 (stereo not given),2,-1,6,-1,0,0
O=C(NNc1c([N+](=O)[O-])cc(C(F)(F)F)cc1[N+](=O)[O-])c1ccco1,1,0,.,-3,0,46

# Screening results as filed in PubChem BioAssay.
